ChEMBL document CHEMBL1124004, “Inhibitors of cyclic AMP phosphodiesterase. 3. Synthesis and biological evaluation of pyrido and imidazolyl analogues of 1,2,3,5-tetrahydro-2-oxoimidazo[2,1-b]quinazoline” (J Med Chem, 1988)
The source made the active and inactive calls. No cut-off for these calls is given here.

Tests used:
[1] = species: Canis familiaris; assay: Dose at which 50% blood pressure decrease in dogs; assay type: functional; details: Canis lupus familiaris
Outline: (§1)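 Instrumented, anesthetized dogs. Cardiac force, heart rate and blood pressure response curves were plotted against dose. When n > 1, the mean at each dose level was plotted.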

[2] = species: Canis familiaris; assay: Dose at which 50% heart rate increase in dogs; assay type: functional; details: Canis lupus familiaris; outline: as §1
[3] = species: Canis familiaris; assay: Dose at which 50% maximal effect for cardiac force increase in dogs; assay type: functional; details: Canis lupus familiaris, Heart; outline: as §1
[4] = tested on: Canis familiaris; assay: Percent maximum increase in cardiac force in anesthetized dogs using isoproterenol as agonist at 140 nmol/kg; assay type: functional, Canis lupus familiaris, Heart
Outline: (§2)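 Instrumented, anesthetized dogs. Cardiac force rise from the test agent is expressed as a percent of the maximum cardiac force increase seen in the same animal with isoproterenol as agonist. N = number of experiments.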

[5] = tested on: Canis familiaris; assay: Percent maximum increase in cardiac force in anesthetized dogs using isoproterenol as agonist; inactive at all doses up to 1000 ug/kg; assay type: functional, organism-based; details: Canis lupus familiaris; Heart; outline: as §2
[6] = species: Homo sapiens; assay: Inhibition of ADP induced platelet aggregation; inactive; assay type: functional
[7] = biological target: T1, Phosphodiesterase 3 (Homo sapiens, UniProt Q14432+Q13370); assay: Inhibition of platelet cAMP phosphodiesterase
[8] = biological target: T1, Phosphodiesterase 3; assay: Inhibition of human platelet cAMP phosphodiesterase at 100 uM
[9] = species: Homo sapiens; assay: Inhibition of ADP induced platelet aggregation; assay type: functional
Outline: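 Human platelets with ADP as the aggregating stimulus. Each assay was run in triplicate at five inhibitor concentrations. The mean at each concentration was plotted and the IC50 was read graphically.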

[10] = tested on: Canis familiaris; assay: Percent maximum increase in cardiac force in anesthetized dogs using isoproterenol as agonist at 125 nmol/kg; assay type: functional, Canis lupus familiaris, Heart; outline: as §2
[11] = tested on: Canis familiaris; assay: Percent maximum increase in cardiac force in anesthetized dogs using isoproterenol as agonist at 75 nmol/kg; assay type: functional, Canis lupus familiaris, Heart; outline: as §2
[12] = tested on: Canis familiaris; assay: Percent maximum increase in cardiac force in anesthetized dogs using isoproterenol as agonist at 185 nmol/kg; assay type: functional, Canis lupus familiaris, Heart; outline: as §2
[13] = tested on: Canis familiaris; assay: Percent maximum increase in cardiac force in anesthetized dogs using isoproterenol as agonist at greater than 5000 nmol/kg; assay type: functional, Canis lupus familiaris, Heart

Row | SMILES | IC50 [7] | IC50 [9] | further results
1 | Cc1[nH]c(=O)c(C#N)cc1-c1ccncc1 [MILRINONE] | – | – | ED50 [1]: 0.59 µmol/kg; ED50 [2]: 0.19 µmol/kg; ED50 [3]: 0.09 µmol/kg; Max CF response [4]: 65%
2 | O=C1CN=C(Nc2ccc(-n3ccnc3)cc2)N1 | 250 µM | – | Max CF response [5]: inactive; IC50 [6]: Not Active
3 | O=C1CN2Cc3cc(OCc4ccccc4)ccc3N=C2N1 | 0.56 µM | – | –
4 | CCc1[nH]c(=O)[nH]c1C(=O)c1ccncc1 [PIROXIMONE] | > 100 µM | – | inhibition [8]: 40%
5 | O=C1CN2Cc3ncccc3N=C2N1 | 30 µM | 25 µM | –
6 | Cc1c(Br)ccc2c1CN1C(=N2)NC(=O)C1C (configuration not stated) | 0.07 µM | – | –
7 | O=C1CN2Cc3ccccc3N=C2N1 | 8.8 µM | – | –
8 | O=C1CN2Cc3cc(I)ccc3N=C2N1 | 0.52 µM | – | –
9 | C[C@@H]1C(=O)NC2=Nc3cccc(Cl)c3CN21 [QUAZINONE] | 0.24 µM | – | –
10 | CC1CC(O)=NN=C1c1ccc(-n2ccnc2)cc1 (configuration not stated) [CI-930] | – | – | ED50 [1]: 0.1 µmol/kg; ED50 [2]: 0.1 µmol/kg; ED50 [3]: 0.1 µmol/kg; Max CF response [10]: 72%
11 | O=C1CN2Cc3cc(OCCCCCCn4ccnc4)ccc3N=C2N1 | 0.7 µM | 23 µM | –
12 | CN(C(=O)CCCOc1ccc2c(c1)CN1CC(=O)NC1=N2)C1CCCCC1 [LIXAZINONE] | – | – | ED50 [1]: 0.05 µmol/kg; ED50 [2]: 0.03 µmol/kg; ED50 [3]: 0.02 µmol/kg; Max CF response [11]: 71%
13 | O=C1CN2Cc3cc(OCCn4ccnc4)ccc3N=C2N1 | 2 µM | 40 µM | –
14 | O=C1CN2Cc3cc(-n4ccnc4)ccc3N=C2N1 | 0.6 µM | 6 µM | ED50 [1]: 0.64 µmol/kg; ED50 [2]: 0.22 µmol/kg; ED50 [3]: 0.18 µmol/kg; Max CF response [12]: 63%
15 | O=C1CN2Cc3cc(O)ccc3N=C2N1 | 3.3 µM | – | –
16 | O=C1CN2Cc3ccncc3N=C2N1 | 26 µM | 26 µM | –
17 | O=C1CN2Cc3cnccc3N=C2N1 | 18 µM | 46 µM | ED50 [1]: > 1 µmol/kg; ED50 [2]: > 1 µmol/kg; ED50 [3]: 0.78 µmol/kg; Max CF response [13]: 27%
18 | O=C1CN2Cc3cccnc3N=C2N1 | 330 µM | 200 µM | –
19 | O=C1CN2Cc3cc(N4CCCCC4)ccc3N=C2N1 | 0.15 µM | – | –
20 | O=C1CN2Cc3cc(Cl)ccc3N=C2N1 | 1.5 µM | – | –
